Active and inactive are the calls of the source. No cut-off for these calls is given here.
Assays:
[1] = Drug uptake in FVB.129P2 mouse plasma at 20 mg/kg,sc for 5 days and measured after 24 hrs by LC-MS/MS analysis; assay type: ADME, organism-based; conditions: in vivo, 120 h, time 5 day
Outline: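 Mice dosed s.c. at 20 mg/kg once daily for up to 5 d; plasma and forebrain sampled 24 h after the last injection. Brain homogenized in 2 volumes of cold PBS; levels measured by LC-MS/MS. n = 3–4, mean ± SEM.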

Mus musculus [2] = assay: Protective activity in Fmr1 knockout FVB.129P2-Fmr1tm1Cgr/J mouse assessed as decrease in apical dendritic spine density in layer II/III pyramidal neurons segment 6 at 20 mg/kg, sc and measured after 8 hrs by Golgi-Cox technique analysis; assay type: functional, organism-based
Outline: (§1)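 Adult male WT and Fmr1 KO FVB mice given 20 mg/kg s.c. or vehicle; brains collected 8 h later and Golgi stained. Apical dendrites of layer II/III pyramidal neurons in temporal cortex, originating 50–100 µm from the soma, were divided into ten 10-µm segments and spines counted. 40–60 neurons from 4–6 mice per group; one-way ANOVA.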

Mus musculus [3] = assay: Protective activity in Fmr1 knockout FVB.129P2-Fmr1tm1Cgr/J mouse assessed as decrease in apical dendritic spine density in layer II/III pyramidal neurons segment 8 at 20 mg/kg, sc and measured after 8 hrs by Golgi-Cox technique analysis; assay type: functional, organism-based; outline: as §1
Mus musculus [4] = assay: Protective activity in Fmr1 knockout FVB.129P2-Fmr1tm1Cgr/J mouse assessed as decrease in apical dendritic spine density in layer II/III pyramidal neurons segment 10 at 20 mg/kg, sc and measured after 8 hrs by Golgi-Cox technique analysis; assay type: functional, organism-based; outline: as §1
Mus musculus [5] = assay: Anti-seizure activity against 124dB loud auditory stimulus induced Fmr1 knockout FVB.129P2-Fmr1tm1Cgr/J mouse model of audiogenic seizure assessed as decrease in sound-induced death due to respiratory arrest at 10 to 30 mg/kg,sc for 8 hrs followed by audiogenic seizure induction by audiogenic seizure assay; assay type: functional, organism-based; conditions: dose 10-30 mg/kg
Outline: (§2)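 Adult male mice (10–17 wk). Single s.c. dose (0, 10, 20 or 30 mg/kg) in 20% (wt/vol) hydroxypropyl-β-cyclodextrin vehicle; AGS induced 8 h later. Mouse acclimated 2 min in a clear acrylic two-chamber box, then exposed to a 124 dB sound. Scored as percentage of animals showing each sequential phase (wild running, seizure, death by respiratory arrest); χ2 test against vehicle.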

Mus musculus [6] = assay: Anti-seizure activity against 124dB loud auditory stimulus induced Fmr1 knockout FVB.129P2-Fmr1tm1Cgr/J mouse model of audiogenic seizure assessed as decrease in sound-induced seizure at 10 mg/kg,sc for 8 hrs followed by audiogenic seizure induction by audiogenic seizure assay (Rvb=100%); assay type: functional; parameters: scale not given: the % may be the effect or the level left; outline: as §2
Mus musculus [7] = assay: Protective activity in Fmr1 knockout FVB.129P2-Fmr1tm1Cgr/J mouse model of Fragile X syndrome assessed as decrease in distance travelled at 20 mg/kg, sc for 5 days and measured during 18 to 30 mins by open field assay; assay type: functional, organism-based; conditions: time 5.0 day
Outline: (§3)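 Adult male WT and Fmr1 KO mice dosed s.c. at 20 mg/kg or vehicle for 5 d; tested 4–5.5 h after dosing. Single mouse in a novel open field for 30 min, tracked by infrared sensors in 1-min bins; bar-graph values averaged over minutes 18–30. Mice beyond 2 SD in total distance, or immobile for 5 consecutive minutes, were excluded.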

Mus musculus [8] = assay: Protective activity in Fmr1 knockout FVB.129P2-Fmr1tm1Cgr/J mouse model of Fragile X syndrome assessed as decrease in horizontal movements at 20 mg/kg, sc for 5 days and measured for 30 mins by open field assay; assay type: functional, organism-based; conditions: time 5.0 day; outline: as §3
Mus musculus [9] = assay: Protective activity in Fmr1 knockout FVB.129P2-Fmr1tm1Cgr/J mouse model of Fragile X syndrome assessed as decrease in time spent in moving at 20 mg/kg, sc for 5 days and measured for 30 mins by open field assay; assay type: functional, organism-based; conditions: time 5.0 day; outline: as §3
Mus musculus [10] = assay: Protective activity in Fmr1 knockout FVB.129P2-Fmr1tm1Cgr/J mouse model of Fragile X syndrome assessed as decrease in stereotypy count at 20 mg/kg, sc for 5 days by open field assay; assay type: functional, organism-based; conditions: time 5.0 day; outline: as §3
Mus musculus [11] = assay: Protective activity in FVB.129P2-Pde6b+ Tyr c-ch/AntJ wild type mouse assessed as decrease in horizontal movements at 20 mg/kg, sc for 5 days and measured for 30 mins by open field assay; assay type: functional, organism-based; conditions: time 5.0 day; outline: as §3
Mus musculus [12] = assay: Protective activity in Fmr1 knockout FVB.129P2-Fmr1tm1Cgr/J mouse model of Fragile X syndrome assessed as balance on accelerating rotarod at 20 mg/kg, sc and measured for 4 to 5.25 hrs by rotarod test; assay type: functional, organism-based; conditions: time 4-5.25 hrs
Outline: (§4)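 Adult male WT and Fmr1 KO mice tested 4–5.5 h after s.c. 20 mg/kg or vehicle. Latency to fall or jump off the rotating cylinder recorded (max 3 min). Three trials per mouse, 30–40 min apart; per-mouse average latency compared.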

Mus musculus [13] = assay: Protective activity in FVB.129P2-Pde6b+ Tyr c-ch/AntJ wild type mouse assessed as motor coordination at 20 mg/kg, sc and measured for 4 to 5.25 hrs by rotarod test; assay type: functional, organism-based; conditions: time 4-5.25 hrs; outline: as §4

- Drug uptake [1]: Active
SMILES: CCn1c(=O)c(-c2ccc(Cl)cc2Cl)cc2cnc(Nc3ccc(N4CCNCC4)c(F)c3)nc21
- Activity (Mus musculus [2]): inactive
- Activity (Mus musculus [3]): inactive
- Activity (Mus musculus [4]): inactive
- Activity (Mus musculus [5]): Dose-Dependent Effect
- Activity (Mus musculus [6]): 80%
- Activity (Mus musculus [7]): Active
- Activity (Mus musculus [8]): Active
- Activity (Mus musculus [9]): Active
- Activity (Mus musculus [10]): Active
- Activity (Mus musculus [11]): Active
- Activity (Mus musculus [12]): inactive
- Activity (Mus musculus [13]): inactive

Source: ChEMBL document CHEMBL5653614, “Rescue of fragile X syndrome phenotypes in Fmr1 KO mice by the small-molecule PAK inhibitor FRAX486” (Proc Natl Acad Sci U S A, 2013)
